# Source: ChEMBL document CHEMBL3580581, “Bisabolane Sesquiterpenoids from the Plant Endophytic Fungus Paraconiothyrium brasiliense” (J Nat Prod, 2015)
# pIC50: −log10 of the molar value. Active and inactive are the calls of the source. The calls are words filed in the database; no cut-off is given here.
# Experiments:
# [1] = Cytotoxicity against human CNE1-LMP1 cells assessed as reduction in cell viability by MTS assay; type: functional, cell-based
# In short: (§1)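 MTS viability assay. Cells were seeded at 5 × 10^3 per well for 24 h, then exposed to serial dilutions (5, 10, 15, 20, and 50 μM) in medium with 10% FBS and grown for the indicated duration. Controls got DMSO. MTS was added for 1 h at 37 °C and absorbance read at 490 nm. Results are % of control, with IC50 calculated.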
# [2] = Cytotoxicity against human MGC cells assessed as reduction in cell viability by MTS assay; type: functional, cell-based; in short: as §1
# [3] = Cytotoxicity against human EC109 cells assessed as reduction in cell viability by MTS assay; type: functional, cell-based; conditions: ECa-109; in short: as §1
# [4] = Cytotoxicity against human PANC1 cells assessed as reduction in cell viability by MTS assay; type: functional, cell-based; conditions: PANC-1; in short: as §1
# [5] = Cytotoxicity against human Hep3B2 cells assessed as reduction in cell viability by MTS assay; type: functional, cell-based, Hep 3B2; conditions: Hep3B; in short: as §1
# [6] = Cytotoxicity against mouse NIH/3T3 cells assessed as reduction in cell viability by MTS assay; type: cell-based; conditions: NIH3T3; in short: as §1
# A549 [7] = assay: Cytotoxicity against human A549 cells assessed as reduction in cell viability at 50 uM by MTS assay; type: functional, cell-based; in short: as §1
# CNE1-LMP1 = assay: Cytotoxicity against human CNE1-LMP1 cells assessed as reduction in cell viability at 50 uM by MTS assay; type: functional, cell-based; in short: as §1
# A-375 [8] = assay: Cytotoxicity against human A375 cells assessed as reduction in cell viability at 50 uM by MTS assay; type: functional, cell-based; in short: as §1
# MCF7 [9] = assay: Cytotoxicity against human MCF7 cells assessed as reduction in cell viability at 50 uM by MTS assay; type: functional, cell-based; in short: as §1
# MGC = assay: Cytotoxicity against human MGC cells assessed as reduction in cell viability at 50 uM by MTS assay; type: functional, cell-based; in short: as §1
# ECa-109 = assay: Cytotoxicity against human EC109 cells assessed as reduction in cell viability at 50 uM by MTS assay; type: functional, cell-based; in short: as §1
# PANC-1 = assay: Cytotoxicity against human PANC1 cells assessed as reduction in cell viability at 50 uM by MTS assay; type: functional, cell-based; in short: as §1
# Hep 3B2 = assay: Cytotoxicity against human Hep3B2 cells assessed as reduction in cell viability at 50 uM by MTS assay; type: functional, cell-based; in short: as §1
# HaCaT [10] = assay: Cytotoxicity against human HaCaT cells assessed as reduction in cell viability at 50 uM by MTS assay; type: cell-based; in short: as §1
# [11] = Cytotoxicity against mouse NIH/3T3 cells assessed as reduction in cell viability at 50 uM by MTS assay; type: cell-based; conditions: nih3t3, 50 µM; in short: as §1
# A549 [12] = assay: Cytotoxicity against human A549 cells assessed as reduction in cell viability by MTS assay; type: functional, cell-based; in short: as §1
# A-375 [13] = assay: Cytotoxicity against human A375 cells assessed as reduction in cell viability by MTS assay; type: functional, cell-based; in short: as §1
# MCF7 [14] = assay: Cytotoxicity against human MCF7 cells assessed as reduction in cell viability by MTS assay; type: functional, cell-based
# HaCaT [15] = assay: Cytotoxicity against human HaCaT cells assessed as reduction in cell viability by MTS assay; type: cell-based; in short: as §1
# MCF7 [16] = assay: Reduction in glucose uptake in human MCF7 cells assessed per 10^5 cells at 20 uM incubated for 12 hrs (reference value: 5.6 nM/hr/10^5 cells); type: functional
# In short: (§2)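 Cells were seeded and after 24 h switched to fresh medium with 10% FBS, with or without 20 μM compound. After 12 h, supernatant glucose and lactate were measured on an automatic biochemistry analyzer. Cell numbers were counted in parallel by MTS. Rates (nmol/h/10^5 cells) were computed as the difference from blank medium divided by 12 h and by cell number. LY294002 served as positive control.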
# MCF7 [17] = assay: Reduction in lactate secretion in human MCF7 cells assessed per 10^5 cells at 20 uM incubated for 12 hrs; type: functional; in short: as §2
# HaCaT [18] = assay: Toxicity in human HaCaT cells assessed as reduction in glucose uptake per 10^5 cells at 20 uM incubated for 12 hrs; type: cell-based; in short: as §2
# HaCaT [19] = assay: Toxicity in human HaCaT cells assessed as reduction in lactate secretion per 10^5 cells at 20 uM incubated for 12 hrs; type: cell-based; in short: as §2
# MCF7 [20] = assay: Reduction in ATP generation in human MCF7 cells at 20 uM incubated for 12 and 24 hrs; type: functional, cell-based
# In short: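 MCF-7 cells were exposed to 20 μM for 2, 4, 6, 8, 12 and 24 h. ATP was measured with a commercial kit, quantified against an ATP standard curve and expressed as % of the control group.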
# MCF7 [21] = assay: Reduction in hexokinase-2 protein expression in human MCF7 cells by SDS-PAGE and Western blotting method; type: functional, cell-based; conditions: TDE = time-dependent effect
# In short: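 MCF-7 cells were treated for 1, 3, 6, 12, 24 and 48 h and lysed in cold buffer. 50 μg protein was run on 10% SDS-PAGE and transferred to nitrocellulose. Membranes were probed with anti-HK2 primary antibody at 4 °C overnight, then HRP secondary for 1 h at room temperature, with ECL detection. α-Tubulin was the internal control.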
Compound,Activity (A549 [7]),Activity (CNE1-LMP1),Activity (A-375 [8]),Activity (MCF7 [9]),Activity (MGC),Activity (ECa-109),Activity (PANC-1),Activity (Hep 3B2),Activity (HaCaT [10]),Activity [11],other results
CC(=O)O[C@H]1C(=O)[C@@]2(C)[C@H]([C@H](OC(=O)c3ccccc3)[C@]3(O)C[C@H](OC(=O)[C@H](O)[C@@H](NC(=O)c4ccccc4)c4ccccc4)C(C)=C1C3(C)C)[C@]1(OC(C)=O)CO[C@@H]1C[C@@H]2O [PACLITAXEL],–,–,–,–,–,–,–,–,–,–,pIC50 [1]: 8.38; pIC50 [2]: 8.19; pIC50 [3]: 6.85; pIC50 [4]: 8.96; pIC50 [5]: 10.80; pIC50 [6]: 5.38
CC(=O)OC[C@]1(O)CC[C@H](C2=C/C(=C/C(C)C(N)=O)OC2=O)CC1 (mixture of isomers),inactive,inactive,inactive,inactive,inactive,inactive,inactive,inactive,Non-toxic,Non-toxic,–
C=C1CCC(C2=C/C(=C\C(C)C(N)=O)OC2=O)CC1 (racemic),inactive,inactive,inactive,inactive,inactive,inactive,inactive,inactive,Non-toxic,Non-toxic,–
C/C(=C\c1cc([C@H]2CC[C@@](O)(CO)CC2)co1)C(N)=O,inactive,inactive,inactive,inactive,inactive,inactive,inactive,inactive,Non-toxic,Non-toxic,–
C=C1CCC(c2coc(/C=C(\C)C(N)=O)c2)CC1,–,–,–,–,–,–,–,–,–,–,pIC50 (A549 [12]): < 4.30; pIC50 [1]: < 4.30; pIC50 (A-375 [13]): < 4.30; pIC50 (MCF7 [14]): 5.08; pIC50 [2]: 4.83; pIC50 [3]: < 4.30; pIC50 [4]: < 4.30; pIC50 [5]: < 4.30; pIC50 (HaCaT [15]): < 4.30; pIC50 [6]: < 4.30; Activity (MCF7 [16]): 4.2 nM/h; Activity (MCF7 [17]): 0.5 nM/h; Activity (HaCaT [18]): Non-toxic; Activity (HaCaT [19]): Non-toxic; inhibition (MCF7 [20]): Active; inhibition (MCF7 [21]): tde
CC(/C=C1/C=C([C@H]2CC[C@@](O)(CO)CC2)C(=O)O1)C(N)=O (mixture of isomers),inactive,inactive,inactive,inactive,inactive,inactive,inactive,inactive,Non-toxic,Non-toxic,–
C=C1CCC(C2=C/C(=C/C(C)C(N)=O)OC2=O)CC1 (racemic),inactive,inactive,inactive,inactive,inactive,inactive,inactive,inactive,Non-toxic,Non-toxic,–
